{"data": "Results gathered from unrelated publications", "cell line": "MOLT-4", "observed": "cell growth or viability", "note": "Compare with care: the assays were run in different laboratories."}
{"Compound": "O=C(CSc1nc2ccccc2s1)N/N=C/c1ccc(OCC(=O)Nc2ccc(Br)cc2)cc1", "method": "MTS", "time": "72 h", "IC50": "> 100000 nM"}
{"Compound": "Cc1ncsc1-c1ccc([C@H](C)NC(=O)[C@@H]2C[C@@H](O)CN2C(=O)[C@@H](NC(=O)CCCCCS(=O)(=O)NC(=O)c2nc(N3CCc4cccc(C(=O)Nc5nc6ccccc6s5)c4C3)ccc2-c2cnn(CC34CC5CC(CC(C5)C3)C4)c2C)C(C)(C)C)cc1", "method": "MTS", "time": "48 h", "IC50": "4 nM"}
{"Compound": "COc1ccc(Nc2ncnc3c2ncn3Cc2ccc(C(=O)NO)cc2)cc1", "method": "MTT", "time": "72 h", "IC50": "460 nM"}
{"Compound": "COc1cccc2c1C(=O)c1c(O)c3c(c(O)c1C2=O)C[C@@](O)(C(=O)CO)C[C@@H]3O[C@H]1C[C@H](N)[C@H](O)[C@H](C)O1", "time": "96 h", "IC50": "2.61 nM"}
{"Compound": "Cc1nc(Nc2ncc(C(=O)Nc3c(C)cccc3Cl)s2)cc(N2CC[C@H](O)C2)n1", "method": "ATP luminescence", "time": "72 h", "IC50": "> 10000 nM"}
{"Compound": "COc1cc([C@@H]2c3cc4c(cc3[C@@H](O[C@@H]3O[C@@H]5CO[C@@H](C)O[C@H]5[C@H](O)[C@H]3O)[C@H]3COC(=O)[C@H]23)OCO4)cc(OC)c1O", "method": "MTS", "time": "72 h", "IC50": "180 nM"}
{"Compound": "CN1CCC(NC2CCc3[nH]c4c(C(N)=O)ccc(-c5ccccc5Cl)c4c3C2)CC1 (centres unmarked)", "time": "96 h", "IC50": "18.7 nM"}
{"Compound": "CCS(=O)(=O)NC(=O)c1nc(N2CCc3cccc(C(=O)Nc4nc5ccccc5s4)c3C2)ccc1-c1cnn(CC23CC4CC(CC(C4)C2)C3)c1C", "method": "MTS", "time": "48 h", "IC50": "5.1 nM"}
{"Compound": "COc1ccc(Nc2ncnc3c2ncn3Cc2ccc(C(=O)Nc3ccccc3N)cc2)cc1", "method": "MTT", "time": "72 h", "IC50": "610 nM"}
{"Compound": "Cc1ncsc1-c1ccc([C@H](C)NC(=O)[C@@H]2C[C@@H](O)CN2C(=O)[C@@H](NC(=O)CCCCCCS(=O)(=O)NC(=O)c2nc(N3CCc4cccc(C(=O)Nc5nc6ccccc6s5)c4C3)ccc2-c2cnn(CC34CC5CC(CC(C5)C3)C4)c2C)C(C)(C)C)cc1", "method": "MTS", "time": "48 h", "IC50": "4.5 nM"}
{"Compound": "O=C(NO)c1ccc(Cn2cnc3c(Nc4ccc(F)c(Cl)c4)ncnc32)cc1", "method": "MTT", "time": "72 h", "IC50": "660 nM"}
{"Compound": "O=C(CSc1nc2ccccc2s1)N/N=C/c1ccc(OCC(=O)Nc2cccc(Br)c2)cc1", "method": "MTS", "time": "72 h", "IC50": "> 100000 nM"}
{"Compound": "Cc1c(-c2ccc(N3CCc4cccc(C(=O)Nc5nc6ccccc6s5)c4C3)nc2C(=O)O)cnn1CC12CC3CC(C1)CC(C(=O)NCCCCCCCCCCCCNc1cccc4c1C(=O)N(C1CCC(=O)NC1=O)C4=O)(C3)C2 (centres unmarked)", "method": "MTS", "time": "48 h", "IC50": "49.4 nM"}
{"Compound": "O=C(NO)c1ccc(Cn2cnc3c(Nc4ccc(Cl)cc4)ncnc32)cc1", "method": "MTT", "time": "72 h", "IC50": "190 nM"}
